Each block holds one compound with its values, some of them ahead of it. Calls of active or inactive are those of the source. No cut-off for these calls is given here.
Tests used:
Danio rerio = species on record: Danio rerio; experiment: Inhibition of caudal fin regeneration after mechanical resection in zebrafish at 10 uM after 7 days; format: functional, organism-based
Method in brief: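 Zebrafish 3-6 months old anaesthetized in 0.02% Tricaine; half of caudal fin resected with razor blade; kept at 28°C in tank water with 10μM compound or DMSO; water and compound replenished daily over assay period.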

DU-145 = experiment: Antiproliferative activity against human DU145 cells assessed as cellular ATP levels after 6 days by Cell-Titer Glow assay; format: functional, cell-based
Method in brief: (§1)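 Cancer cells seeded at 2.5K cells/well with carrier or compound, 0.5% DMSO final; medium with compound changed every 24 hrs for 5 days; on day 6 cellular ATP quantified by CellTiter-Glo luminescence.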

[1] = Inhibition of Wnt3A/[…] pathway activity in mouse L cell expressing Wnt3a assessed as decrease in phosphorylated Lrp6 level at 10 uM after 24 hrs by Western blot analysis; format: cell-based
[2] = Inhibition of Wnt3A/[…] pathway activity in mouse L cell expressing Wnt3a assessed as decrease in phosphorylated Dvl2 level at 10 uM after 24 hrs by Western blot analysis; format: cell-based
DLD-1 [3] = experiment: Decrease in beta-[…] accumulation in human DLD1 cells expressing in APC mutant; format: functional, cell-based
[4] = Inhibition of Wnt1/beta-[…] pathway activity in mouse L cell expressing Wnt1 and STF assessed as decreased firefly luciferase reporter expression; format: cell-based
Axin-1 (Homo sapiens) [5] = target: Axin-1 (Homo sapiens) (UniProt O15169); experiment: Induction of Axin1 protein stabilization in human H460 cells by Western blot analysis; format: cell-based
[6] = Inhibition of Wnt3A/[…] pathway activity in mouse L cell expressing Wnt3A and STF assessed as decreased firefly luciferase reporter expression; format: cell-based
Method in brief: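 L-Wnt-STF cells (mouse L-cells stably carrying SuperTopFlash firefly luciferase reporter, control reporter and Wnt3A expression construct), ~5K per well; compounds added 24 hrs after seeding; luciferase activities read 24 hrs later; IC50s calculated from these dose-dependent assays.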

Axin-1 (Homo sapiens) [7] = target: Axin-1 (Homo sapiens) (UniProt O15169); experiment: Induction of Axin1 protein stabilization in human DLD1 cells by Western blot analysis; format: cell-based; settings: DLD-1
Method in brief: (§2)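 DLD-1 cells exposed to IWR compound at 10μM for a 48 hr assay period; protein levels assessed by Western blot of cell lysates.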

[8] = Inhibition of Wnt3A/[…] pathway activity in mouse L cell expressing Wnt3a assessed as inhibition of […] accumulation at 10 uM after 24 hrs by Western blot analysis; format: cell-based
DLD-1 [9] = experiment: Antiproliferative activity against human DLD1 cells overexpressing beta-[…] assessed as renilla luciferase activity after 6 days; format: functional, cell-based
[10] = Inhibition of Wnt2/beta-[…] pathway activity in mouse L cell expressing Wnt2 and STF assessed as decreased firefly luciferase reporter expression; format: cell-based
DLD-1 [11] = experiment: Antiproliferative activity against human DLD1 cells assessed as cellular ATP levels after 6 days by Cell-Titer Glow assay; format: functional, cell-based; method in brief: as §1
Axin-2 (Homo sapiens) [12] = target: Axin-2 (Homo sapiens) (UniProt Q9Y2T1); experiment: Induction of Axin2 accumulation in human DLD1 cells by Western blot analysis; format: cell-based; settings: DLD-1; method in brief: as §2
NCI-H460 = experiment: Antiproliferative activity against human H460 cells assessed as cellular ATP levels after 6 days by Cell-Titer Glow assay; format: functional, cell-based; method in brief: as §1
[13] = target: T1, Protein-serine O-palmitoleoyltransferase porcupine (Homo sapiens) (UniProt Q9H237); experiment: Inhibition of porcn in HEK293 cell lysate by Western blot analysis; format: cell-free
T1 sequence (whole entry): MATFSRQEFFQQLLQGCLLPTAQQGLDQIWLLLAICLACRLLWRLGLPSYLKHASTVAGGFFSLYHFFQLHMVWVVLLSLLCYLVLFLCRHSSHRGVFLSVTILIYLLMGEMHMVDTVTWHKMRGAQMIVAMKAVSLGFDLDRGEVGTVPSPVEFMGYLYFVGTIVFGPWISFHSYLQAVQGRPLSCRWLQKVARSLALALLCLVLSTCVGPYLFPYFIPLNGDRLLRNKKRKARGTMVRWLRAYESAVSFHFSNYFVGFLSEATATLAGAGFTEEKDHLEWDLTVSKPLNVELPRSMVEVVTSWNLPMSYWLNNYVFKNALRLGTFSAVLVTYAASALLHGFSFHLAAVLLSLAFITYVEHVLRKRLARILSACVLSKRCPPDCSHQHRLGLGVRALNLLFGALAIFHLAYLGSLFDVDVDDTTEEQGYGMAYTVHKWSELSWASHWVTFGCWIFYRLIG
Method in brief: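 Lysate (10mM Na2HPO4 pH7.4, […], 1% NP-40) of HEK293 cells transfected with Porcn-myc preincubated 1 hr at 4°C with DMSO, linker or competitor, then NeutrAvidin resin plus biotinylated probe (0.17 mM); rotated overnight at 4°C, washed, eluate analysed by Western blot.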

[14] = Inhibition of Notch pathway in mouse L cells at 2.5 uM
[15] = target: T1, Protein-serine O-palmitoleoyltransferase porcupine (Homo sapiens); experiment: Inhibition of porcn-mediated Shh palmitoylation in human DLD1 lysate by detergent solubility fractionation assessed as [3H]palmitate incorporation at 2.5 uM by autoradiography method
[16] = target: T1, Protein-serine O-palmitoleoyltransferase porcupine (Homo sapiens); experiment: Inhibition of porcn-mediated Lrp6 maturation in human DLD1 lysate by detergent solubility fractionation assessed as [3H]palmitate incorporation at 2.5 uM by autoradiography method
[17] = Inhibition of Wnt3A/[…] pathway activity in mouse L cell expressing Wnt3a assessed as decrease in phosphorylated Lrp6 level at 5 uM after 24 hrs by Western blot analysis; format: cell-based
[18] = Inhibition of Wnt3A/[…] pathway activity in mouse L cell expressing Wnt3a assessed as decrease in phosphorylated Dvl2 level at 5 uM after 24 hrs by Western blot analysis; format: cell-based
[19] = target: T1, Protein-serine O-palmitoleoyltransferase porcupine (Homo sapiens); experiment: Displacement of IWP-PB from porcn in HEK293 lysate by Western blot analysis
[20] = Inhibition of Wnt3A/[…] pathway activity in mouse L cell expressing Wnt3a assessed as inhibition of […] accumulation at 5 uM after 24 hrs by Western blot analysis; format: cell-based
Axin-2 (Homo sapiens) [21] = target: Axin-2 (Homo sapiens) (UniProt Q9Y2T1); experiment: Induction of Axin2 stabilization in human DLD1 cells assessed as inhibition of Wnt/beta-[…] pathway; format: cell-based; settings: DLD-1
Axin-2 (Homo sapiens) [22] = target: Axin-2 (Homo sapiens) (UniProt Q9Y2T1); experiment: Binding affinity to Axin2 IWR-IS in HEK293 cells; format: cell-based
Axin-2 (Homo sapiens) [23] = target: Axin-2 (Homo sapiens) (UniProt Q9Y2T1); experiment: Binding affinity at Axin2 in HEK293 cells by Western blot method; format: cell-based

Chain of Axin-2 (Homo sapiens) (Q9Y2T1 whole entry): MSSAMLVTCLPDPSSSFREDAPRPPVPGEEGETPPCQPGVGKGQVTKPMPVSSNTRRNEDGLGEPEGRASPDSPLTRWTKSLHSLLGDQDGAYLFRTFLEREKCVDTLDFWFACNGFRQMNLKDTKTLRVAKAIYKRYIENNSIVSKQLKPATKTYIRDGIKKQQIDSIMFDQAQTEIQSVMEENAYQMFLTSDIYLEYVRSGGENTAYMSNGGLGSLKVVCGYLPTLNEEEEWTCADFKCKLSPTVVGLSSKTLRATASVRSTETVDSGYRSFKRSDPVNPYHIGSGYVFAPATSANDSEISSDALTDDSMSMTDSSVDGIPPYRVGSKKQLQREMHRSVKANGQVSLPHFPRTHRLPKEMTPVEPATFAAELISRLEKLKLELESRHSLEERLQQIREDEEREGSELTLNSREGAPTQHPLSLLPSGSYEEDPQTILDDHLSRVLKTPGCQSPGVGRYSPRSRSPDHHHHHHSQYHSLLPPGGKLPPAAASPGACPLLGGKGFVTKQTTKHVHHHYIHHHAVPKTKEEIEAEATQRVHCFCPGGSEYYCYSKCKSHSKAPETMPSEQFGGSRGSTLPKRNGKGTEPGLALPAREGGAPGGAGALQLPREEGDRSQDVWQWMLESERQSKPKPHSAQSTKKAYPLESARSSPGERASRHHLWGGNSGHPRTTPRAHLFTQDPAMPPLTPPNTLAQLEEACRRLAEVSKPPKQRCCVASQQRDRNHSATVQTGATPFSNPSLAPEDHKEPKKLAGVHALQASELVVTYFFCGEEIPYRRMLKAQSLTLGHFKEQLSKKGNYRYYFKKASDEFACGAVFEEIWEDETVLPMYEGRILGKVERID
Chain of Axin-1 (Homo sapiens) (O15169 whole entry): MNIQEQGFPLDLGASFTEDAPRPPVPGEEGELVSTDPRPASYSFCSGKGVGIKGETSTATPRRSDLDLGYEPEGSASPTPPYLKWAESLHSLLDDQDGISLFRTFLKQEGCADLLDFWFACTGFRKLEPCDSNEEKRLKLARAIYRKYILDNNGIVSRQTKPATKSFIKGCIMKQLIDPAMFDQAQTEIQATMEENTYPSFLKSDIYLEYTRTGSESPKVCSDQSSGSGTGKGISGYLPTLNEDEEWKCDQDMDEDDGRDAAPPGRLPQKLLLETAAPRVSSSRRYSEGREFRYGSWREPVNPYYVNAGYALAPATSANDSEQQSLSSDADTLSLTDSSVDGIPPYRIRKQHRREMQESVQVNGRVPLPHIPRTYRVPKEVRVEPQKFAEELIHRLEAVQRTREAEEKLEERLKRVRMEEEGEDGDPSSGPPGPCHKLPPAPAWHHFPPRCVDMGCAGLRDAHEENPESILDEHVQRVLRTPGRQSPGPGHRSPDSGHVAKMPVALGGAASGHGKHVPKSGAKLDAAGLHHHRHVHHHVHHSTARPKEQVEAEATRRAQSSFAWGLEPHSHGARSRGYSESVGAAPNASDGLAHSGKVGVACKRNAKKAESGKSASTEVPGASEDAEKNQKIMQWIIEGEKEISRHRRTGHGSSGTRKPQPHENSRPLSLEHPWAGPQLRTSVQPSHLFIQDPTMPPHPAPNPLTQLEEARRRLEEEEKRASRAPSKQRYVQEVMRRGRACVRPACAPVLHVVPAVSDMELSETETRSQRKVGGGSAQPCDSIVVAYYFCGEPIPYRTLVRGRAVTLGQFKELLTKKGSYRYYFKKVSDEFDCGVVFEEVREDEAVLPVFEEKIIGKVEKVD

Structure (SMILES): Cc1cccc2nc(Cn3c(=O)n(CC4CCC(C(=O)NCc5ccccc5)CC4)c(=O)c4ccccc43)cc(=O)n12 (stereo unspecified)
inhibition (Danio rerio): Active
Activity (DU-145): Active
inhibition [1]: inactive
inhibition [2]: inactive
inhibition (DLD-1 [3]): Active
inhibition [4]: Active
Activity (Axin-1 (Homo sapiens) [5]): Active
inhibition [6]: Active
Activity (Axin-1 (Homo sapiens) [7]): Active
inhibition [8]: Active
Activity (DLD-1 [9]): inactive
inhibition [10]: Active
Activity (DLD-1 [11]): Active
Activity (Axin-2 (Homo sapiens) [12]): Active
Activity (NCI-H460): inactive

Structure (SMILES): COc1ccc(-n2nc(C(=O)NCC(=O)Nc3nc4ccc(OC)cc4s3)c3ccccc3c2=O)cc1
inhibition (Danio rerio): inactive
inhibition [14]: inactive
inhibition [15]: inactive
inhibition [16]: inactive
inhibition [17]: Active
inhibition [18]: Active
inhibition [19]: Active
inhibition [20]: Active

Structure (SMILES): O=C(Nc1cccc2cccnc12)c1ccc(N2C(=O)[C@@H]3[C@H](C2=O)[C@H]2C=C[C@@H]3C2)cc1
inhibition (Danio rerio): inactive
Activity (Axin-2 (Homo sapiens) [21]): inactive

Structure (SMILES): O=C(O)c1ccc(N2C(=O)[C@@H]3[C@H](C2=O)[C@@H]2C=C[C@H]3C2)cc1
inhibition (Danio rerio): inactive
Activity (Axin-2 (Homo sapiens) [21]): inactive

Structure (SMILES): N#Cc1ccccc1Cn1c(=O)n(CC2CCC(C(=O)NCc3ccccc3)CC2)c(=O)c2ccccc21 (stereo unspecified)
inhibition [1]: inactive
inhibition [2]: inactive
inhibition (DLD-1 [3]): Active
inhibition [4]: Active
inhibition [6]: Active
inhibition [8]: Active
inhibition [10]: Active
Activity (Axin-2 (Homo sapiens) [12]): Active

Structure (SMILES): O=C(NC1CCCC1)c1ccc(Cn2c(=O)c3ccccc3n(Cc3cc(=O)n4ccccc4n3)c2=O)cc1
inhibition [1]: inactive
inhibition [2]: inactive
inhibition (DLD-1 [3]): Active
inhibition [4]: Active
inhibition [6]: Active
inhibition [8]: Active
inhibition [10]: Active
Activity (Axin-2 (Homo sapiens) [12]): Active

Structure (SMILES): Cc1ccc2nc(NC(=O)CSc3nc4c(c(=O)n3-c3ccc(CNC(=O)CCOCCOCCOCCNC(=O)CCCC[C@@H]5SC[C@@H]6NC(=O)N[C@@H]65)cc3)SCC4)sc2c1
Activity (Axin-2 (Homo sapiens) [22]): Active
Activity (Axin-2 (Homo sapiens) [23]): Active
Inhibition (active/inactive) [13]: Active

Second part, led by results:

Inhibition (active/inactive) [13]: Active
Structure (SMILES): O=C(CSc1nc2c(c(=O)n1-c1ccccc1)SCC2)Nc1nccs1

Inhibition (active/inactive) [13]: Active
Structure (SMILES): Cc1ccc2nc(NC(=O)CSc3nc4c(c(=O)n3Cc3ccccc3)SCC4)sc2c1

inhibition [15]: inactive
Structure (SMILES): Cc1ccc2nc(NC(=O)CSc3nc4c(c(=O)n3-c3ccc(F)cc3)SCC4)sc2c1
inhibition (Danio rerio): inactive
inhibition [14]: inactive
inhibition [17]: Active
inhibition [18]: Active
inhibition [20]: Active

Inhibition (active/inactive) [13]: Active
Structure (SMILES): CC1Cc2nc(SCC(=O)Nc3nc4ccccc4s3)n(Cc3ccccc3)c(=O)c2S1 (stereo unspecified)

inhibition [15]: inactive
Structure (SMILES): COc1ccccc1-n1c(SCC(=O)Nc2nc3ccc(C)cc3s2)nc2c(c1=O)SCC2
inhibition (Danio rerio): inactive
inhibition [14]: inactive
inhibition [17]: Active
inhibition [18]: Active
inhibition [20]: Active

Source: ChEMBL document CHEMBL1255380, “Small molecule-mediated disruption of Wnt-dependent signaling in tissue regeneration and cancer” (Nat Chem Biol, 2009)
